Published values gathered from unrelated publications.
Compare with care: the assays were run in different laboratories.
Target: Dual specificity testis-specific protein kinase 1 (TESK1, Homo sapiens, UniProt Q15569)

SMILES | test | setting | endpoint | value
CC(C)(O)[C@H]1CC[C@H](Nc2ccc3ncc(-c4cccc(C(F)(F)F)c4)n3n2)CC1 | enzyme activity, inhibitor | 1 µM | remaining activity | 83.5%
Cc1sc(C(=O)NC2COC2)cc1-n1cc(NC(=O)Nc2c(F)cccc2Cl)cn1 | enzyme activity, inhibitor | 10 µM | remaining activity | 88%
COc1cc(/C=C/C(=O)CC(=O)/C=C/c2ccc(O)c(OC)c2)ccc1O | enzyme activity, inhibitor | 1 µM | activity vs control | 101%
O=C1CCc2cc(Nc3cc(OC4CCOCC4)c([N+](=O)[O-])cc3Cl)ccc2N1 | cell-free assay, competition with immobilised ligand | 1 µM | remaining binding | 92%
Cc1ccc(C(=O)Nc2ccc(CN3CCN(C)CC3)c(C(F)(F)F)c2)cc1C#Cc1cnc2cccnn12 | enzyme activity, inhibitor | 23.5 nM | remaining activity | 100%
Nc1ncnc2occ(-c3ccc(NC(=O)Nc4cc(C(F)(F)F)ccc4F)cc3)c12 | cell-free assay, inhibitor | 20 µM | remaining signal | 7.4%
COc1cc(Nc2cnc(C#N)c(O[C@H](C)CN(C)C)n2)ncc1-c1cnn(C)c1 | enzyme activity, inhibitor, radiometric | 1 µM | remaining activity | 110%
c1ccc(N2CCN(Cc3nc4ccccc4[nH]3)CC2)nc1 | binding, competition with immobilised ligand | 1 µM | remaining binding | 97%
O=C(Nc1cnn(-c2csc(C(=O)NC3COC3)c2)c1)Nc1ccccc1Cl | enzyme activity, inhibitor | 5 µM | remaining activity | 100%
